NPY Y2 blocker – NPY-Y2 receptor antagonists, primary screen, cell-based; Neuropeptide Y receptor type 2 (Homo sapiens), P49146; NPY-Y2 expressing cells, antagonist mode; inhibition, % at 2.7 µM; 0.99% of 140,000 active; AID 793, 2007;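 also: 0% = vehicle with agonist challenge and 100% = reference antagonist with challenge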
Target sequence (P49146 whole entry, looked up): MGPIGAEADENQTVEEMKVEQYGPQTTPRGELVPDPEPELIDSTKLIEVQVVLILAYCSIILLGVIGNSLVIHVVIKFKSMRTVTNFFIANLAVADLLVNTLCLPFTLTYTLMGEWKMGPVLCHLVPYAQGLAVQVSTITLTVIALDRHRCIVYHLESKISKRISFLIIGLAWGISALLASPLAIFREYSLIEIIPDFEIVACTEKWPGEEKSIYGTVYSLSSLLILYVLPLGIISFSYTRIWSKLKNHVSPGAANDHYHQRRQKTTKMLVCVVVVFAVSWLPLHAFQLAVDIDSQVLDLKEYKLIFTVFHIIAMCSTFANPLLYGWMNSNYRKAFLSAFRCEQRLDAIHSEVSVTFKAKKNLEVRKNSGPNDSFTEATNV
NPY1 pot ag – NPY-Y1 receptor potentiators or agonists, primary screen, cell-based. Neuropeptide Y receptor type 1 (Homo sapiens), P25929. NPY-Y1 expressing cells, potentiator/agonist activation. activation, % at 3.6 µM. 0.37% of 220,000 active; in the data active = activation above about 33%, passing the limit was not always enough;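 also: cells stimulated with NPY at EC10 then isoproterenol at EC100; 0% = low agonist plus stimulus and 100% = saturating agonist plus stimulus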
NPY-Y1 antag – NPY-Y1 receptor antagonists, primary screen, cell-based | inhibition, % at 3.6 µM | HEK293-CNG Y1 cells, membrane potential fluorescence; NPY at EC95, then isoproterenol | 1% of 200,000 active | AID 1040, 2008;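 active = inhibition above the campaign mean inhibition of all tested compounds plus 3 SD, cut at about 20% in these data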;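 also: 0% = DMSO wells given NPY plus isoproterenol and 100% = isoproterenol alone without NPY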
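Assay system: HEK293 Y1/CNG channel cell line; Doses: single compound dose of 3.6 µM, 0.4% DMSO; Timing: dye 3 h, compound 60 min room temperature, stimulation 45 min; Technique: Membrane-potential fluorescent dye readout; Measure: % inhibition of NPY effect.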
S1P4 antagonist – S1P4 receptor antagonists, primary screen, cell-based. S1P4-expressing cells, antagonist mode, reporter read-out. inhibition, % at 4.98 µM. 0.26% of 220,000 active. AID 1510, 2009; in the data active = inhibition above about 29%;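 also: 0% = wells stimulated with agonist and 100% = vehicle wells without agonist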
S1P4 agonist – S1P4 receptor agonists, primary screen, cell-based | Sphingosine 1-phosphate receptor 4 (Homo sapiens), O95977 | S1P4-expressing cell line, agonist reporter assay | activation, % at 4.98 µM | 0.35% of 220,000 active | AID 1509, 2009; in the data active = activation above about 11%;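 also: 0% = DMSO vehicle and 100% = reference agonist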
NPY2 pot ag – NPY-Y2 potentiators or agonists, primary screen, cell-based; Neuropeptide Y receptor type 2 (Homo sapiens), P49146; cells expressing NPY-Y2, potentiator/agonist read-out; AID 1359, 2008; activation, % at 3.6 µM; 0.45% of 220,000 active; in the data active = activation above about 27%;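 also: cells stimulated with NPY near EC25 plus isoproterenol at EC100; 0% = vehicle plus submaximal agonist and 100% = vehicle plus saturating agonist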
NPY-Y1 ant conf – NPY-Y1 receptor antagonists, retest of hits, confirmation, HEK293-CNG cells, membrane potential fluorescence, triplicate | shares compounds with NPY-Y1 antag | cAMP; NPY challenge against isoproterenol-raised cAMP | inhibition, % at 3.6 µM | 21% of 1,200 active; in the data active = inhibition above about 20%;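 also: 0% = vehicle with agonist plus stimulus and 100% = stimulus alone without agonist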
NPY2 antag ctr – NPY-Y2 receptor antagonists, selectivity check, confirmation, counter-screen for NPY-Y1 antagonist project, HEK293-CNG cells, membrane potential fluorescence, triplicate | shares compounds with NPY-Y1 antag | antagonism; cells given NPY, then isoproterenol | inhibition, % at 3.6 µM | 28% of 1,200 active | AID 1255, 2008;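 also: 0% = DMSO with agonist challenge and 100% = reference antagonist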
The depositor's hits bear a star; x = no result given. The list is not random: actives were taken first. Their share in the collection is about 2.4%. Rule as the data show it, unless noted: active = inhibition above about 17%; inactive = the rest.

SMILES	NPY Y2 blocker	NPY1 pot ag	NPY-Y1 antag	S1P4 antagonist	S1P4 agonist	NPY2 pot ag	NPY-Y1 ant conf	NPY2 antag ctr
COc1cc(NC(=O)c2ccc(Cl)cc2)c(OC)cc1Cl	14.6	-40.5	31.1*	10.1	0.4	-46.7	6.6	7.6
CCOC(=O)c1c(NC(=O)C2COc3ccccc3O2)sc2c1CCN(Cc1ccccc1)C2 (configuration not stated)	5.2	-63.6	22.5*	-2.4	0.5	-15.5	22.6*	19.9*
C=CCNC(=O)c1onc(CSc2ccc(Cl)cc2)c1C(=O)O	10.2	-8.9	22.1*	-5.9	1.3	-23.9	15.5	11.5
CCc1sc(N)nc1-c1ccccc1	1.7	1.3	1.8	18.3	-3.3	-2.7	x	x
COc1ccc(C(=O)CSc2ccc(-c3ccc(C)cc3)nn2)cc1	9.5	-4.6	25.4*	-8.8	3.1	3.6	6.5	6.2
O=C(Nc1ccccc1-c1ccccc1)C1CCC1	x	0.5	9.1	9.8	-0.3	-7.3	x	x
CCOC(=O)C(=CNc1cc(C)nn1-c1ccc(Cl)cc1)C(=O)OCC	8.6	12.9	23.7*	5.0	-3.3	11.4	20.8*	5.5
CC1=NN(c2ccc(C(=O)O)cc2)C(=O)/C1=C\c1ccc(OC(=O)c2cccs2)cc1	x	-24.5	-0.4	-16.3	1.7	-4.3	x	x
CCOc1ccccc1NC(=O)Cn1c(-c2ccc(Cl)cc2)noc1=O	x	11.9	x	-13.5	0.1	3.5	x	x
COc1ccc(CC2(CO)CCN(CC3=CC[C@H]4C[C@@H]3C4(C)C)CC2)cc1	x	-0.7	22.2*	-4.3	-1.0	-7.5	11.3	12.4
c1ccc(-c2ccccc2OCCCCN2CCCCCC2)cc1	x	-13.9	23.8*	9.9	-0.7	-13.3	9.3	11.3
O=C(CN1C(=O)C2CC=CCC2C1=O)Nc1nnc(SCc2ccc(Cl)cc2)s1 (configuration not stated)	15.1	-25.3	23.9*	-23.0	0.3	-14.3	8.6	10.4
N#Cc1nc(COc2ccc(Br)cc2)oc1NCCCn1ccnc1	7.3	-13.9	26.5*	-7.0	-0.4	-21.2	5.6	8.0
CC(C)(SC(=S)N1CCCCCC1)C(=O)O	x	-8.0	3.5	-5.9	2.0	7.2	x	x
O=C(CSc1nc2sc3c(c2c(=O)n1Cc1ccco1)CCC3)N1CCc2ccccc21	2.2	-14.0	-1.0	-0.4	-1.2	-3.8	x	x
O=C(Nc1c2c(nn1-c1ccc(F)cc1)CS(=O)(=O)C2)C12CC3CC(CC(C3)C1)C2	6.3	-21.0	33.3*	-2.6	-0.8	11.9	7.4	9.3
COc1ccc(C(=O)CSc2nnc(-c3ccc(C)cc3)o2)cc1	3.2	-0.3	8.7	-15.5	-1.1	-14.8	x	x
O=C(NC(=S)NCC1CCCO1)C(c1ccccc1)c1ccccc1 (configuration not stated)	3.9	-4.7	7.9	-16.9	0.6	-2.8	x	x
O=C(Nc1ccc(N=Nc2ccccc2)cc1)c1cccc(Cl)c1	1.1	-26.4	2.2	-9.1	-1.9	8.9	x	x
COc1cccc(NC(=O)COc2ccc(S(=O)(=O)NC(C)C)cc2)c1	4.2	-19.2	-1.1	-24.3	1.1	-25.3	x	x
CN1/C(=C\C=O)C(C)(C)c2ccccc21	x	-23.6	5.6	2.0	1.7	-17.7	x	x
Cc1nc(-c2cccc(NS(=O)(=O)c3ccc4ccccc4c3)c2)cs1	15.2	-24.9	32.2*	-12.5	0.6	-33.2	8.8	9.6

Screens as filed in PubChem.
